{"source": "ChEMBL document CHEMBL3244186", "about": "“Synthesis and evaluation of the thiosemicarbazone, dithiocarbazonate, and 2'-pyrazinylhydrazone of pyrazinecarboxaldehyde as agents for the treatment of iron overload” (J Med Chem, 1979)", "key": {"[1]": {"system": "Mus musculus", "test": "Iron chelating activity in iron-overloaded BDF1 mouse assessed as iron level in heart at 40 mg/kg, ip treated from day 8 to 13 after erythrocyte suspension injection on day 1, 3 and 5 by atomic absorption spectroscopic analysis", "type": "functional", "conditions": "route intraperitoneal", "in_short": "(§1)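 Iron-loaded male BDF1 mice (10 per group) given ip drug in EtOH/Tween 80/saline vehicle daily on days 8-13. On day 15, under Et2O, mice were exsanguinated. Organs were washed, frozen, thawed, weighed and homogenized in 0.014 M NaCl made with iron-free water; supernatant iron was measured by AAS, as μg/mouse. Mean ± SD; t test versus iron-loaded vehicle control.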"}, "[2]": {"test": "Iron chelating activity assessed as removal of [59]-Fe from [59]-Fe-labeled transferrin at 1 mM measured per hr by spectrometric analysis", "type": "physicochemical", "conditions": "1000 µM", "in_short": "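About 10^6 cpm of 59Fe-labeled transferrin in 1.0 mL of 0.1 M Hepes (pH 7.00), inside a dialysis sack, dialyzed at room temperature against 25.0 mL of 1.00 mM ligand in the same buffer. Dialysate aliquots of 1.00 mL taken at intervals were gamma-counted (800-1400 keV window). Initial release rates were derived from these counts.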"}, "[3]": {"system": "Mus musculus", "test": "Iron chelating activity in iron-overloaded BDF1 mouse assessed as daily urinary iron level at 40 mg/kg, ip treated from day 8 to 13 after erythrocyte suspension injection on day 1, 3 and 5 by atomic absorption spectroscopic analysis", "type": "functional, Urine", "conditions": "route intraperitoneal"}, "[4]": {"test": "Iron chelating activity assessed as removal of iron from ferritin after 20 hrs by atomic absorption spectrophotometric analysis", "type": "physicochemical", "in_short": "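Ferritin holding 1.34 mg total Fe was dialyzed at room temperature against 25.0 mL of 1.00 mM ligand solution. Iron in the dialysate was measured by atomic absorption spectroscopy at 20 h.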"}, "[5]": {"system": "Mus musculus", "test": "Iron chelating activity in iron-overloaded BDF1 mouse assessed as transferrin saturation at 80 mg/kg, ip treated from day 8 to 13 after erythrocyte suspension injection on day 1, 3 and 5 relative to control", "type": "functional", "conditions": "route intraperitoneal", "in_short": "(§2)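 Iron-loaded male BDF1 mice (10 per group) received ip drug daily on days 8-13, with non-loaded and iron-loaded vehicle-treated control groups. On day 15, blood collected by cardiac puncture under Et2O was pooled per group. Percent transferrin saturation was measured with a standard hematologic kit.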"}, "[6]": {"system": "Mus musculus", "test": "Iron chelating activity in iron-overloaded BDF1 mouse assessed as iron level in lung at 80 mg/kg, ip treated from day 8 to 13 after erythrocyte suspension injection on day 1, 3 and 5 by atomic absorption spectroscopic analysis", "type": "functional", "conditions": "route intraperitoneal", "in_short": "as §1"}, "[7]": {"system": "Mus musculus", "test": "Iron chelating activity in iron-overloaded BDF1 mouse assessed as daily urinary iron level at 80 mg/kg, ip treated from day 8 to 13 after erythrocyte suspension injection on day 1, 3 and 5 by atomic absorption spectroscopic analysis", "type": "functional, Urine", "conditions": "route intraperitoneal"}, "[8]": {"system": "Mus musculus", "test": "Iron chelating activity in iron-overloaded BDF1 mouse assessed as iron level in lung at 40 mg/kg, ip treated from day 8 to 13 after erythrocyte suspension injection on day 1, 3 and 5 by atomic absorption spectroscopic analysis", "type": "functional", "conditions": "route intraperitoneal", "in_short": "as §1"}, "[9]": {"test": "Binding affinity to Fe(NO3)3 assessed as stability constant at pH 7.4 after 1 hr", "conditions": "pH 7.4, 1 h"}, "[10]": {"system": "Mus musculus", "test": "Iron chelating activity in iron-overloaded BDF1 mouse assessed as iron level in spleen at 40 mg/kg, ip treated from day 8 to 13 after erythrocyte suspension injection on day 1, 3 and 5 by atomic absorption spectroscopic analysis", "type": "functional", "conditions": "route intraperitoneal", "in_short": "as §1"}, "[11]": {"test": "Binding affinity to FeSO4 assessed as stability constant at pH 7.4 after 1 hr", "type": "physicochemical", "conditions": "pH 7.4, 1 h", "in_short": "(§3)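 Continuous-variation (Job) method: iron and ligand solutions diluted after 1 h to 10.00 mL with 50 mM barbital buffer (pH 7.4), all containing 0.100 M KNO3. Visible absorbance at λmax was read at several times to confirm equilibrium. Absorbance was plotted against metal/(metal + ligand) to give the stoichiometry and minimum stability constant.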"}, "[12]": {"system": "Mus musculus", "test": "Iron chelating activity in iron-overloaded BDF1 mouse assessed as iron level in heart at 80 mg/kg, ip treated from day 8 to 13 after erythrocyte suspension injection on day 1, 3 and 5 by atomic absorption spectroscopic analysis", "type": "functional", "conditions": "route intraperitoneal", "in_short": "as §1"}, "[13]": {"system": "Mus musculus", "test": "Iron chelating activity in iron-overloaded BDF1 mouse assessed as transferrin saturation at 40 mg/kg, ip treated from day 8 to 13 after erythrocyte suspension injection on day 1, 3 and 5 relative to control", "type": "functional", "conditions": "route intraperitoneal", "in_short": "as §2"}, "[14]": {"system": "Mus musculus", "test": "Iron chelating activity in iron-overloaded BDF1 mouse assessed as iron level in spleen at 80 mg/kg, ip treated from day 8 to 13 after erythrocyte suspension injection on day 1, 3 and 5 by atomic absorption spectroscopic analysis", "type": "functional", "conditions": "route intraperitoneal", "in_short": "as §1"}, "[15]": {"system": "Mus musculus", "test": "Iron chelating activity in iron-overloaded BDF1 mouse assessed as iron level in liver at 40 mg/kg, ip treated from day 8 to 13 after erythrocyte suspension injection on day 1, 3 and 5 by atomic absorption spectroscopic analysis", "type": "functional", "conditions": "route intraperitoneal", "in_short": "as §1"}, "[16]": {"system": "Mus musculus", "test": "Iron chelating activity in iron-overloaded BDF1 mouse assessed as iron level in liver at 80 mg/kg, ip treated from day 8 to 13 after erythrocyte suspension injection on day 1, 3 and 5 by atomic absorption spectroscopic analysis", "type": "functional", "conditions": "route intraperitoneal", "in_short": "as §1"}, "[17]": {"system": "Mus musculus", "test": "Iron chelating activity in iron-overloaded BDF1 mouse assessed as iron level in liver at 50 mg/kg, ip treated from day 8 to 13 after erythrocyte suspension injection on day 1, 3 and 5 by atomic absorption spectroscopic analysis", "type": "functional", "conditions": "route intraperitoneal", "in_short": "as §1"}, "[18]": {"system": "Mus musculus", "test": "Iron chelating activity in iron-overloaded BDF1 mouse assessed as transferrin saturation at 100 mg/kg, ip treated from day 8 to 13 after erythrocyte suspension injection on day 1, 3 and 5 relative to control", "type": "functional", "conditions": "route intraperitoneal", "in_short": "as §2"}, "[19]": {"system": "Mus musculus", "test": "Iron chelating activity in iron-overloaded BDF1 mouse assessed as daily urinary iron level at 50 mg/kg, ip treated from day 8 to 13 after erythrocyte suspension injection on day 1, 3 and 5 by atomic absorption spectroscopic analysis", "type": "functional, Urine", "conditions": "route intraperitoneal"}, "[20]": {"test": "Binding affinity to Fe(NO3)3 assessed as stability constant at pH 7.4 after 1 hr", "type": "physicochemical", "conditions": "pH 7.4, 1 h", "in_short": "as §3"}, "[21]": {"system": "Mus musculus", "test": "Iron chelating activity in iron-overloaded BDF1 mouse assessed as transferrin saturation at 50 mg/kg, ip treated from day 8 to 13 after erythrocyte suspension injection on day 1, 3 and 5 relative to control", "type": "functional", "conditions": "route intraperitoneal", "in_short": "as §2"}, "[22]": {"system": "Mus musculus", "test": "Iron chelating activity in iron-overloaded BDF1 mouse assessed as iron level in heart at 100 mg/kg, ip treated from day 8 to 13 after erythrocyte suspension injection on day 1, 3 and 5 by atomic absorption spectroscopic analysis", "type": "functional", "conditions": "route intraperitoneal", "in_short": "as §1"}, "[23]": {"system": "Mus musculus", "test": "Iron chelating activity in iron-overloaded BDF1 mouse assessed as iron level in lung at 50 mg/kg, ip treated from day 8 to 13 after erythrocyte suspension injection on day 1, 3 and 5 by atomic absorption spectroscopic analysis", "type": "functional", "conditions": "route intraperitoneal", "in_short": "as §1"}, "[24]": {"system": "Mus musculus", "test": "Iron chelating activity in iron-overloaded BDF1 mouse assessed as iron level in liver at 100 mg/kg, ip treated from day 8 to 13 after erythrocyte suspension injection on day 1, 3 and 5 by atomic absorption spectroscopic analysis", "type": "functional", "conditions": "route intraperitoneal", "in_short": "as §1"}, "[25]": {"system": "Mus musculus", "test": "Iron chelating activity in iron-overloaded BDF1 mouse assessed as daily urinary iron level at 100 mg/kg, ip treated from day 8 to 13 after erythrocyte suspension injection on day 1, 3 and 5 by atomic absorption spectroscopic analysis", "type": "functional, Urine", "conditions": "route intraperitoneal"}, "[26]": {"system": "Mus musculus", "test": "Iron chelating activity in iron-overloaded BDF1 mouse assessed as iron level in spleen at 50 mg/kg, ip treated from day 8 to 13 after erythrocyte suspension injection on day 1, 3 and 5 by atomic absorption spectroscopic analysis", "type": "functional", "conditions": "route intraperitoneal", "in_short": "as §1"}, "[27]": {"system": "Mus musculus", "test": "Iron chelating activity in iron-overloaded BDF1 mouse assessed as iron level in heart at 50 mg/kg, ip treated from day 8 to 13 after erythrocyte suspension injection on day 1, 3 and 5 by atomic absorption spectroscopic analysis", "type": "functional", "conditions": "route intraperitoneal", "in_short": "as §1"}, "[28]": {"system": "Mus musculus", "test": "Iron chelating activity in iron-overloaded BDF1 mouse assessed as iron level in lung at 100 mg/kg, ip treated from day 8 to 13 after erythrocyte suspension injection on day 1, 3 and 5 by atomic absorption spectroscopic analysis", "type": "functional", "conditions": "route intraperitoneal", "in_short": "as §1"}, "[29]": {"system": "Mus musculus", "test": "Iron chelating activity in iron-overloaded BDF1 mouse assessed as iron level in spleen at 100 mg/kg, ip treated from day 8 to 13 after erythrocyte suspension injection on day 1, 3 and 5 by atomic absorption spectroscopic analysis", "type": "functional", "conditions": "route intraperitoneal", "in_short": "as §1"}}}
{"smiles": "NC(=S)N/N=C/c1cnccn1", "values": [{"measurement": "Activity", "setting": "[1]", "result": 9.2, "unit": "µg"}, {"measurement": "Activity", "setting": "[2]", "result": 0.3, "unit": "%"}, {"measurement": "Activity", "setting": "[3]", "result": 1.1, "unit": "µg"}, {"measurement": "Activity", "setting": "[4]", "result": 1.4, "unit": "µM"}, {"measurement": "Activity", "setting": "[5]", "result": 44, "unit": "%"}, {"measurement": "Activity", "setting": "[6]", "result": 16.1, "unit": "µg"}, {"measurement": "Activity", "setting": "[7]", "result": 1.1, "unit": "µg"}, {"measurement": "Activity", "setting": "[8]", "result": 15.4, "unit": "µg"}, {"measurement": "Activity", "setting": "[9]", "result": "> 25"}, {"measurement": "Activity", "setting": "[10]", "result": 16.7, "unit": "µg"}, {"measurement": "Activity", "setting": "[11]", "result": "> 17"}, {"measurement": "Activity", "setting": "[12]", "result": 9.4, "unit": "µg"}, {"measurement": "Activity", "setting": "[13]", "result": 58, "unit": "%"}, {"measurement": "Activity", "setting": "[14]", "result": 14.6, "unit": "µg"}, {"measurement": "Activity", "setting": "[15]", "result": 171, "unit": "µg"}, {"measurement": "Activity", "setting": "[16]", "result": 156, "unit": "µg"}]}
{"smiles": "C(=N\\Nc1cnccn1)/c1cnccn1", "values": [{"measurement": "Activity", "setting": "[2]", "result": 0.1, "unit": "%"}, {"measurement": "Activity", "setting": "[4]", "result": "< 1", "unit": "µM"}, {"measurement": "Activity", "setting": "[17]", "result": 174, "unit": "µg"}, {"measurement": "Activity", "setting": "[18]", "result": 38, "unit": "%"}, {"measurement": "Activity", "setting": "[19]", "result": 3.4, "unit": "µg"}, {"measurement": "Activity", "setting": "[20]", "result": "> 27"}, {"measurement": "Activity", "setting": "[21]", "result": 44, "unit": "%"}, {"measurement": "Activity", "setting": "[22]", "result": 7.6, "unit": "µg"}, {"measurement": "Activity", "setting": "[23]", "result": 14.6, "unit": "µg"}, {"measurement": "Activity", "setting": "[24]", "result": 164, "unit": "µg"}, {"measurement": "Activity", "setting": "[11]", "result": 16.4}, {"measurement": "Activity", "setting": "[25]", "result": 4.9, "unit": "µg"}, {"measurement": "Activity", "setting": "[26]", "result": 16.4, "unit": "µg"}, {"measurement": "Activity", "setting": "[27]", "result": 7.4, "unit": "µg"}, {"measurement": "Activity", "setting": "[28]", "result": 12.8, "unit": "µg"}, {"measurement": "Activity", "setting": "[29]", "result": 14.9, "unit": "µg"}]}
{"smiles": "N/C(S)=N/N=C/c1ccccn1", "values": [{"measurement": "Activity", "setting": "[2]", "result": 0.3, "unit": "%"}]}
